Measured values published in ChEMBL document CHEMBL4038330, “Discovery of Potent Orally Active Protease-Activated Receptor 1 (PAR1) Antagonists Based on Andrographolide” (J Med Chem, 2017).

Experiments:
[1] = MRT (0 to infinity) in Wistar rat at 5 mg/kg, po measured up to 24 hrs post dose by HPLC-MS/MS analysis; format: ADME, organism-based; conditions: in vivo
Summary of the method: (§1)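 Male Wistar rats, n = 6 per group, given 1 mg/kg intravenously or 5 mg/kg intragastrically. Blood concentrations followed over 24 h. Non-compartmental analysis; values as median ± SD. Bioavailability from oral versus intravenous exposure.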

Plasma = assay: Drug metabolism in Wistar rat plasma assessed as [M2-2H] metabolite formation at 5 mg/kg, po administered as single dose measured at 3 hrs post dose by LC-HRMS analysis; format: ADME, organism-based; conditions: in vivo
Summary of the method: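 Rats dosed orally at 10 mg/kg or 5 mg/kg. Plasma taken at 3.0 h after dosing. Parent and metabolites detected by extracted ion chromatograms.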

[2] = target: T1, Proteinase-activated receptor 1 (Homo sapiens, UniProt P25116); assay: Antagonist activity at human PAR1 expressed in HEK293 cells co-expressing Galpha15 assessed as inhibition of haTRAP-induced calcium mobilization preincubated for 15 mins followed by haTRAP addition by calcium-4 dye based FLIPR assay; format: functional, cell-based
T1 sequence (P25116 whole entry): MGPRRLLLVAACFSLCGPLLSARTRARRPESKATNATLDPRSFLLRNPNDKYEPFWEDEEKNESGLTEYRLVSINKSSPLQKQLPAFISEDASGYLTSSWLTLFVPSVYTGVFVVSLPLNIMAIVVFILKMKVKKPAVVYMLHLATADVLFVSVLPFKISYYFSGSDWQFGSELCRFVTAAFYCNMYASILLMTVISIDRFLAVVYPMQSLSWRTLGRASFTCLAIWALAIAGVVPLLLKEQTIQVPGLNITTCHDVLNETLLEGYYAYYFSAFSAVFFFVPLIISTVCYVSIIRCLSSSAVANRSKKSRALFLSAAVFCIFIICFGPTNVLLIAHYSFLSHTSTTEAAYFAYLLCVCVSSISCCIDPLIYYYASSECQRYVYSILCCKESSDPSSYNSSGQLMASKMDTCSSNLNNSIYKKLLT

[3] = tested on: ADP-stimulated platelet aggregation; assay: Toxicity in guinea pig assessed as inhibition of ADP-stimulated platelet aggregation at 10 mg/kg, po pretreated for 2 hrs followed by ADP stimulation measured after 5 mins; format: organism-based, Cavia porcellus; conditions: in vivo
Rattus norvegicus = assay: AUMC (0 to infinity) in Wistar rat at 5 mg/kg, po measured up to 24 hrs post dose by HPLC-MS/MS analysis; format: ADME, organism-based; conditions: in vivo; summary of the method: as §1

SMILES: CC1CC[C@@H]2C(C)(C)[C@H](O)CC[C@@]2(C)[C@@H]1/C=C/c1ccc(-c2cccc(F)c2)cn1 (single isomer, unassigned)
- MRT inf [1]: 5.6 h
- Drug metabolism (Plasma): Metabolite_Detected
- IC50 [2]: 1100 nM
- inhibition at 5 min [3]: 6.7%
- AUMC (Rattus norvegicus): 8382 ng·h/mL
